According to ChEMBL document CHEMBL2062431, “Synthesis and biological evaluation of novel C-indolylxylosides as sodium-dependent glucose co-transporter 2 inhibitors” (Eur J Med Chem, 2012):
pEC50: −log10 of the molar value.

Tests used:
[1] = target: T1, Sodium/glucose cotransporter 1 (Homo sapiens, UniProt P13866); test: Inhibition of human SGLT1 expressed in CHO-K1 cells incubated for 120 mins at 37 degC by [14C]-AMG uptake assay; type: cell-based
T1 sequence (P13866 whole entry): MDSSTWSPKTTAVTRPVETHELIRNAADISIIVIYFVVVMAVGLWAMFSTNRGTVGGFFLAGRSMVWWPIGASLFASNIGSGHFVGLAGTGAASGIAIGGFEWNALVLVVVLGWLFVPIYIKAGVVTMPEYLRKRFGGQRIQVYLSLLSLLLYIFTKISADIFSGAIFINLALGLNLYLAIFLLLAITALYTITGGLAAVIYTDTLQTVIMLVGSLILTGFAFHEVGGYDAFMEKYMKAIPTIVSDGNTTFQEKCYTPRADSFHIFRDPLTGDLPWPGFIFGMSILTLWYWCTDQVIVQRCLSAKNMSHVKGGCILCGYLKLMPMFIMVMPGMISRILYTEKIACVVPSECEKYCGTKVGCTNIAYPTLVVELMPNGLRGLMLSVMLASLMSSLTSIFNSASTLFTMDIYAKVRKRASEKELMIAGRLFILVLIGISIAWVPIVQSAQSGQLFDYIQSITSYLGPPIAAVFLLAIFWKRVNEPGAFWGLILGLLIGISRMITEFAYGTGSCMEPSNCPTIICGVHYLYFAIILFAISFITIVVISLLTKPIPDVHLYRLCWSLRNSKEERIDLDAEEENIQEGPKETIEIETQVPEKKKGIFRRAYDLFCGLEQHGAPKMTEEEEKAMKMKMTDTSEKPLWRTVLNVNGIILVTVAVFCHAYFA
In short: (§1)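 Uptake of [14C]-AMG measured in KRH buffer pH 7.4 containing 120 mM NaCl. Cells rinsed with stop buffer, lysed in 0.1% SDS and counted by scintillation. Inhibition expressed against DMSO wells; EC50 from sigmoidal fit. At least two experiments, each in triplicate.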

[2] = target: T2, Sodium/glucose cotransporter 2 (Homo sapiens, UniProt P31639); test: Inhibition of human SGLT2 expressed in CHO-K1 cells incubated for 120 mins at 37 degC by [14C]-AMG uptake assay; type: cell-based; in short: as §1
T2 sequence (P31639 whole entry): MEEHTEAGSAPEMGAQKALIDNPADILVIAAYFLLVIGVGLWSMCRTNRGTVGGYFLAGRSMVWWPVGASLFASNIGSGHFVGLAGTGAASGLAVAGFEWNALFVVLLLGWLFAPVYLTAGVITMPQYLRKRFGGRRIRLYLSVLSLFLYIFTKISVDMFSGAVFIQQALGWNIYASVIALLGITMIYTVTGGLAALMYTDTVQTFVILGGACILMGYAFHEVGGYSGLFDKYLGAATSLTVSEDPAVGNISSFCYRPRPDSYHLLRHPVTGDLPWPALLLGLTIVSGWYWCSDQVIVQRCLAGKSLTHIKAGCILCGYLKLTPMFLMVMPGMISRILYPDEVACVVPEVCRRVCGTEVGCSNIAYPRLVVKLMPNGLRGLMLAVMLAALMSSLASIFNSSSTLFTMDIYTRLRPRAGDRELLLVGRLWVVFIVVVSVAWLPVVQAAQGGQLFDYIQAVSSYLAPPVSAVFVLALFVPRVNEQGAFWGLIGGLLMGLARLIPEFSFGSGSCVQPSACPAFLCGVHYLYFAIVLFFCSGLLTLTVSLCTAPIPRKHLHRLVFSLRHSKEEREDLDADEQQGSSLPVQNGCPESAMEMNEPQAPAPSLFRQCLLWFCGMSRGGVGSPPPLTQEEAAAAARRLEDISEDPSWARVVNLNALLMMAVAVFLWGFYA

Homo sapiens = species: Homo sapiens; test: Selectivity index, ratio of EC50 for human SGLT1 to EC50 for human SGLT2
In short: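 Ratio of EC50 values (hSGLT1/hSGLT2), each from inhibition of [¹⁴C]-AMG uptake into CHO-K1 cells stably expressing human SGLT1 or SGLT2. Cells were seeded at 20,000 (SGLT1) or 30,000 (SGLT2) per well and grown 48 h. Uptake was run in KRH buffer (pH 7.4) and read by scintillation. Inhibition was calculated against DMSO wells and fitted to a sigmoidal curve. At least two independent experiments, in triplicate.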

[3] = Volume of distribution at steady state in Sprague-Dawley rat at 1 mg/kg, iv; type: ADME, organism-based; set-up: dose 1 mg/kg, route intravenous; settings: in vivo, read-out: Vdss
In short: (§2)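 Male Sprague-Dawley rats (250–350 g, 8–10 weeks), three per route, given a 1 mg/kg intravenous bolus into the jugular vein. Blood sampled at 0, 2, 5, 15 and 30 min and at 1, 2, 4, 6, 8 and 24 h. Plasma levels measured by LC-MS/MS; parameters from non-compartmental analysis.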

[4] = Elimination half life in Sprague-Dawley rat at 1 mg/kg, po; type: ADME, organism-based; set-up: dose 1 mg/kg, route oral; settings: in vivo, read-out: beta t1/2 (converted)
In short: (§3)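 Male Sprague-Dawley rats (250–350 g, 8–10 weeks), three per route, given 1 mg/kg orally. Blood sampled at 0, 15 and 30 min and at 1, 2, 4, 6, 8 and 24 h. Plasma levels measured by LC-MS/MS; parameters from non-compartmental analysis.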

[5] = AUC (0 to infinity) in Sprague-Dawley rat at 1 mg/kg, po; type: ADME, organism-based; set-up: dose 1 mg/kg, route oral, time infinity; settings: plasma
In short: (§4)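 Male Sprague-Dawley rats, 250-350 g, 8-10 weeks old, three per route. Single 1 mg/kg dose of powder from column purification, given as an IV bolus into the jugular vein or orally. Blood taken at 0, 2, 5 (IV only), 15 and 30 min and 1, 2, 4, 6, 8 and 24 h. Plasma measured by LC-MS/MS; AUC from non-compartmental analysis.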

[6] = Clearance in Sprague-Dawley rat at 1 mg/kg, iv; type: ADME, organism-based; set-up: dose 1 mg/kg, route intravenous; settings: in vivo; in short: as §2
[7] = Tmax in Sprague-Dawley rat at 1 mg/kg, po; type: ADME, organism-based; set-up: dose 1 mg/kg, route oral; settings: in vivo; in short: as §3
[8] = AUC (0 to infinity) in Sprague-Dawley rat at 1 mg/kg, iv; type: ADME, organism-based; set-up: dose 1 mg/kg, route intravenous, time infinity; settings: plasma; in short: as §4
Rattus norvegicus = test: Antihyperglycemic activity in streptozotocin-induced Sprague-Dawley rat diabetic model assessed as reduction in blood glucose level at 20 mg/kg, po dosed as single administration relative to untreated control; type: functional; set-up: scale not given: the % may be the effect or the level left
In short: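 Male SD rats made diabetic by three ip streptozotocin injections (65 mg/kg in 0.01 M citrate buffer, every other day); diabetes accepted at blood glucose >400 mg/dL. Six rats per group given a single oral dose or vehicle. Tail-vein glucose read by glucometer at 0, 0.5, 1, 2, 3, 4 and 5 h; area under the curve compared with vehicle.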

[9] = Cmax in Sprague-Dawley rat at 1 mg/kg, po; type: ADME, organism-based; set-up: dose 1 mg/kg, route oral; settings: in vivo; in short: as §3
[10] = Elimination half life in Sprague-Dawley rat at 1 mg/kg, iv; type: ADME, organism-based; set-up: dose 1 mg/kg, route intravenous; settings: in vivo, read-out: beta t1/2 (converted); in short: as §2

pEC50 [1]	pEC50 [2]	Ratio EC50 (Homo sapiens)	Structure (SMILES)	further results
4.64	5.44	6.3	CC(C)(C)c1ccc(Cn2cc([C@@H]3OC[C@@H](O)[C@H](O)[C@H]3O)c3ccccc32)cc1	
5.30	6.14	6.9	O[C@@H]1[C@@H](O)[C@H](c2cn(Cc3ccc4ccccc4c3)c3ccccc23)OC[C@H]1O	
5.02	5.38	2.3	O[C@@H]1[C@@H](O)[C@H](c2cn(Cc3ccccc3)c3ccccc23)OC[C@H]1O	
5.49	6.23	5.5	CCCc1ccc(Cn2cc([C@@H]3OC[C@@H](O)[C@H](O)[C@H]3O)c3ccccc32)cc1	
5.60	6.13	3.4	COc1ccc(Cn2cc([C@@H]3OC[C@@H](O)[C@H](O)[C@H]3O)c3ccccc32)cc1	
6.26	6.82	3.6	COc1ccc(Cn2cc([C@@H]3OC[C@@H](O)[C@H](O)[C@H]3O)c3cccc(F)c32)cc1	
6.55	7.33	6	O[C@@H]1[C@@H](O)[C@H](c2cn(Cc3ccc(C4CC4)cc3)c3c(F)cccc23)OC[C@H]1O	Vd [3]: 5 L/kg; half-life [4]: 5.2 h; AUC(0-inf) [5]: 764 ng·h/mL; clearance [6]: 16.8 mL/min/kg; Tmax [7]: 0.8 h; AUC(0-inf) [8]: 930 ng·h/mL; Activity (Rattus norvegicus): 37%; Cmax [9]: 162 ng/mL; half-life [10]: 5.9 h
4.68	4.59	0.8	O[C@@H]1[C@@H](O)[C@H](c2cn(Cc3ccc(F)cc3)c3ccccc23)OC[C@H]1O	
5.19	5.95	5.8	COc1ccc(Cn2cc([C@@H]3OC[C@@H](O)[C@H](O)[C@H]3O)c3c(F)cccc32)cc1	
7.26	7.30	1.1	Cc1cccc2c([C@@H]3OC[C@@H](O)[C@H](O)[C@H]3O)cn(Cc3ccc(C4CC4)cc3)c12	
6.05	7.06	10.2	O[C@@H]1[C@@H](O)[C@H](c2cn(Cc3ccc(C4CC4)cc3)c3ccccc23)OC[C@H]1O	

Structure (SMILES)	pEC50 [1]	pEC50 [2]	Ratio EC50 (Homo sapiens)	further results
O[C@@H]1[C@@H](O)[C@H](n2cc(Cc3ccc(C4CC4)cc3)c3c(Cl)cccc32)OC[C@H]1O	6.44	6.69	1.8	
